How the values were obtained:
KG-1 = assay: Antiproliferative activity against human KG1 cells after 72 hrs by CCK8 assay; conditions: KG-1, 72 h
[1] = molecular target: Tyrosine-protein kinase JAK1 (Homo sapiens) (UniProt P23458); assay: Inhibition of JAK1 (unknown origin) at 100 nM relative to control
Summary of the method: (§1)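 Purified recombinant kinase domains run in ELISA on precoated poly(Glu,Tyr) 4:1 (20 µg/mL) with 10 µM ATP in 50 mM HEPES pH 7.4, 50 mM MgCl2, 0.5 mM MnCl2, 0.2 mM Na3VO4, 1 mM DTT; 1% DMSO control; 60 min at 37 °C. Phosphotyrosine read by PY99 antibody, HRP anti-mouse IgG, OPD/H2O2 at 490 nm; inhibition = [1−A490/A490control]×100%; two separate experiments.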

[2] = molecular target: Tyrosine-protein kinase ABL1 (Homo sapiens) (UniProt P00519); assay: Inhibition of ABL (unknown origin) at 100 nM relative to control
[3] = molecular target: Proto-oncogene tyrosine-protein kinase Src (Homo sapiens) (UniProt P12931); assay: Inhibition of c-Src (unknown origin) at 100 nM relative to control
Summary of the method: (§2)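 ELISA with purified recombinant kinase on plates precoated with poly(Glu,Tyr) 4:1 at 20 µg/mL. ATP 10 µM in HEPES pH 7.4 buffer with MgCl2, MnCl2, Na3VO4 and DTT. Run 60 min at 37 °C. Detected with anti-phosphotyrosine PY99, HRP secondary antibody and o-phenylenediamine, read at 490 nm. Inhibition % = [1 − A490/A490 control]×100. 1% DMSO as negative control.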

[4] = molecular target: Tyrosine-protein kinase BTK (Homo sapiens) (UniProt Q06187); assay: Inhibition of BTK (unknown origin) at 10 nM relative to control
[5] = Tmax in ICR(CD-1) mouse at 10 mg/kg, po administered via gavage by triple quadrupole mass spectrometric analysis; assay type: ADME, organism-based; conditions: in vivo
Summary of the method: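 Dosed by gavage at 1 mg/mL in 1% Tween80/water to male ICR mice, 18-22 g, n=3. Blood taken at 0.25, 0.5, 1, 2, 4, 8 and 24 h. Plasma precipitated with methanol:acetonitrile (1:1) containing internal standard, then UPLC-MS/MS on a C18 column with an ammonium acetate/formic acid–acetonitrile gradient. Tmax read directly from the data; MRT calculated per animal from concentration–time curves.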

[6] = molecular target: Proto-oncogene tyrosine-protein kinase Src (Homo sapiens) (UniProt P12931); assay: Inhibition of c-Src (unknown origin) at 1000 nM relative to control; summary of the method: as §2
[7] = molecular target: T1, Ephrin type-B receptor 2 (Homo sapiens) (UniProt P29323); assay: Inhibition of EPH-B2 (unknown origin) at 10 nM relative to control; summary of the method: as §1
T1 sequence (whole entry): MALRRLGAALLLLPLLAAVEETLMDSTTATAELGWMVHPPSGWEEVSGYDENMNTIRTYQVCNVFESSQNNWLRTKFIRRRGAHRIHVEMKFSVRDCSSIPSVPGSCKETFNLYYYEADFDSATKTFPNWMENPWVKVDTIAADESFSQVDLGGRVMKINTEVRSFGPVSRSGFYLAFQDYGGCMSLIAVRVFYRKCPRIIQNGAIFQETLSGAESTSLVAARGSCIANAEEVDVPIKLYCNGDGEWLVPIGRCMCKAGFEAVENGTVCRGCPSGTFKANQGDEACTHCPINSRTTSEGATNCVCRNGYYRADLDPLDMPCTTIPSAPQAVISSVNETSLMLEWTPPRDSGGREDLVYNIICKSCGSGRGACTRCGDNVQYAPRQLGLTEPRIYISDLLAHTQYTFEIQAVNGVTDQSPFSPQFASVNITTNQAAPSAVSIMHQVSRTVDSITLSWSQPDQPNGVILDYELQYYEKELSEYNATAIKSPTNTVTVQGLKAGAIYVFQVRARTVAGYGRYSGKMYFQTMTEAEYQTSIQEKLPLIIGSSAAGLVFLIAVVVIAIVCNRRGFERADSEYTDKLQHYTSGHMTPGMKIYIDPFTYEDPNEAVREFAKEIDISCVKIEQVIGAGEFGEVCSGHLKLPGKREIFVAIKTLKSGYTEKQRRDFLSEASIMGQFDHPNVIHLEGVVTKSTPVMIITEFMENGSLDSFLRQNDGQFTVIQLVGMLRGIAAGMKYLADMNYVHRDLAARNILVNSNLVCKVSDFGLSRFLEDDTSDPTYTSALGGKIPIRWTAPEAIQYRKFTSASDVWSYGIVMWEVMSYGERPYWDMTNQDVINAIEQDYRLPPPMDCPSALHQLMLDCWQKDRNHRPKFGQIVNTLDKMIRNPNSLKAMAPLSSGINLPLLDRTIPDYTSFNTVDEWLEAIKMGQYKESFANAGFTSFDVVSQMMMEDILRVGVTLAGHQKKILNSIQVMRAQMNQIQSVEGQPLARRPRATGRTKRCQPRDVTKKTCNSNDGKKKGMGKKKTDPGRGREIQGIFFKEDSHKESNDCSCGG

[8] = molecular target: Vascular endothelial growth factor receptor 1 (Homo sapiens) (UniProt P17948); assay: Inhibition of VEGFR1 (unknown origin) at 1000 nM relative to control; summary of the method: as §2
[9] = molecular target: Voltage-gated inwardly rectifying potassium channel KCNH2 (Homo sapiens, UniProt Q12809); assay: Inhibition of human ERG by automated patch clamp electrophysiology assay
Summary of the method: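 Automated patch clamp electrophysiology on the hERG channel.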

[10] = molecular target: Epidermal growth factor receptor (Homo sapiens) (UniProt P00533); assay: Inhibition of EGFR (unknown origin) at 100 nM relative to control
[11] = molecular target: Epidermal growth factor receptor (Homo sapiens) (UniProt P00533); assay: Inhibition of EGFR (unknown origin) at 1000 nM relative to control; summary of the method: as §1

Epidermal growth factor receptor (Homo sapiens), sequence (P00533 whole entry): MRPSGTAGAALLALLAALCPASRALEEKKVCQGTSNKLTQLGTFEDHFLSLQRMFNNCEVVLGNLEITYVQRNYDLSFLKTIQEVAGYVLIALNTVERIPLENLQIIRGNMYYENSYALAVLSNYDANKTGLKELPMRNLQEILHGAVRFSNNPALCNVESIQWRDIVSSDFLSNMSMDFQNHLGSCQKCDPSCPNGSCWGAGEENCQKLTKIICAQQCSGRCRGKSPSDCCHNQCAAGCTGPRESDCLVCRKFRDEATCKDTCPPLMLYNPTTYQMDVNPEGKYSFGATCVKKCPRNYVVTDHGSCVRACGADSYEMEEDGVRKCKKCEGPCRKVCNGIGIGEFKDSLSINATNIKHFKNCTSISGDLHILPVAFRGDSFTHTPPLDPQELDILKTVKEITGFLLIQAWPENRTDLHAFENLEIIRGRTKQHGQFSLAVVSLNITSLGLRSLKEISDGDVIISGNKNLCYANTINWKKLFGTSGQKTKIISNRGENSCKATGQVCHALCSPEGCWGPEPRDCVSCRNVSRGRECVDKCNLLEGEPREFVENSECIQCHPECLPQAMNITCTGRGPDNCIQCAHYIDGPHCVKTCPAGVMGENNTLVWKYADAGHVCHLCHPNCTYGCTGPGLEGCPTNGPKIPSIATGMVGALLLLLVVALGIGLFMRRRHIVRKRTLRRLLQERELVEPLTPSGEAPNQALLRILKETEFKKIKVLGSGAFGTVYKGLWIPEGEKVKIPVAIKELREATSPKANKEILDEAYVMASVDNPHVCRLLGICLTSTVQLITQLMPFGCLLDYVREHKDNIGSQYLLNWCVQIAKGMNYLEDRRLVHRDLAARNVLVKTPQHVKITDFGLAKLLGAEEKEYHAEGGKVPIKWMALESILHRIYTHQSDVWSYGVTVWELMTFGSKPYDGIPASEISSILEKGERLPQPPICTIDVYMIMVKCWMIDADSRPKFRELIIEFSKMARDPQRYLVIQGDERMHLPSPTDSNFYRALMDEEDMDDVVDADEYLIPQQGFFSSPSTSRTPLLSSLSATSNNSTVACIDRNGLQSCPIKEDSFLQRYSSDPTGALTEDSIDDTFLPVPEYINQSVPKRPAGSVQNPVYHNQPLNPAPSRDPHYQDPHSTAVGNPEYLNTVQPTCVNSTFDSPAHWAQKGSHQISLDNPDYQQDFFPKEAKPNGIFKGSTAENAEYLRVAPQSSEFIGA
Proto-oncogene tyrosine-protein kinase Src (Homo sapiens), sequence (P12931 2-536 limits assumed): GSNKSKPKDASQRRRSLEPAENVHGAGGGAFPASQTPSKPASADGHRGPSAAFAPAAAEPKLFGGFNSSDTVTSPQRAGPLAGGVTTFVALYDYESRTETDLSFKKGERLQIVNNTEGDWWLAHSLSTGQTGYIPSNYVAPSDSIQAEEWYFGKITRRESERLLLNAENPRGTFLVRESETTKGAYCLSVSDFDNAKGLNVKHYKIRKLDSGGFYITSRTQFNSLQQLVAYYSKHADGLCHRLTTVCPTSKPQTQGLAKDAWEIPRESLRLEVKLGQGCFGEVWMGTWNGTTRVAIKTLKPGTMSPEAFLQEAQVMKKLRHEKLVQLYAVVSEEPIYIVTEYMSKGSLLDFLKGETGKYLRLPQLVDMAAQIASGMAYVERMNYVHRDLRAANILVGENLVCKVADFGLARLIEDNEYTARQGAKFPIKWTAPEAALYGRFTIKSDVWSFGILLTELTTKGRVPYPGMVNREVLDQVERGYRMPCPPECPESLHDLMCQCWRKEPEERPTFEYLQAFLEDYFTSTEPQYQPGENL
Tyrosine-protein kinase ABL1 (Homo sapiens), sequence (P00519 whole entry): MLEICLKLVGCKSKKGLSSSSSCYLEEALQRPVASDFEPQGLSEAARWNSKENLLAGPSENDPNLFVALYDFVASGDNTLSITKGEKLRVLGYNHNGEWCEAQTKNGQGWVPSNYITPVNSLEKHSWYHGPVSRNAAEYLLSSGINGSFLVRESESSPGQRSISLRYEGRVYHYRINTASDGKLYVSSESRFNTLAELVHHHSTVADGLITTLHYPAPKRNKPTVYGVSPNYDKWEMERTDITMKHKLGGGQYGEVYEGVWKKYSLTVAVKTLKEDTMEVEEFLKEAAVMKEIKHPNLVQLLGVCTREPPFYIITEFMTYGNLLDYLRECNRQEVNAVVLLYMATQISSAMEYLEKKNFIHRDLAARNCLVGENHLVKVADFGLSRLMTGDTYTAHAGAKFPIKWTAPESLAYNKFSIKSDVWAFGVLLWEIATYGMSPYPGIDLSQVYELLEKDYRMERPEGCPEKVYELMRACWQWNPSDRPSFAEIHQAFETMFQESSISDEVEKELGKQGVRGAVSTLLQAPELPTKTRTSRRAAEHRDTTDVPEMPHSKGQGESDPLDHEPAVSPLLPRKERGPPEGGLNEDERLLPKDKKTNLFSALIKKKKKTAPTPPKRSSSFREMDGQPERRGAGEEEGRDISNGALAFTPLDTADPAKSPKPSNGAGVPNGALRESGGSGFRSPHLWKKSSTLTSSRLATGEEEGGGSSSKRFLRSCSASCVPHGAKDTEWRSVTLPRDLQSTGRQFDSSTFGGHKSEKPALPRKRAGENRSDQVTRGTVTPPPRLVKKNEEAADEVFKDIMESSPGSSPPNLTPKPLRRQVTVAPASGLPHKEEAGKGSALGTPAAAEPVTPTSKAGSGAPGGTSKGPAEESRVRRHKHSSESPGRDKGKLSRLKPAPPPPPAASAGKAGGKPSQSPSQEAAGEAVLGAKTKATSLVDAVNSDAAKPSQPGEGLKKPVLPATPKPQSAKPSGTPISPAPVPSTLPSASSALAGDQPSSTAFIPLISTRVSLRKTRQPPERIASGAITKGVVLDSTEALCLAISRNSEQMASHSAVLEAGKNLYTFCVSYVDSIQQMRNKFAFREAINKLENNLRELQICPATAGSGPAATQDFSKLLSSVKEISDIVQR
Voltage-gated inwardly rectifying potassium channel KCNH2, sequence (Q12809 whole entry): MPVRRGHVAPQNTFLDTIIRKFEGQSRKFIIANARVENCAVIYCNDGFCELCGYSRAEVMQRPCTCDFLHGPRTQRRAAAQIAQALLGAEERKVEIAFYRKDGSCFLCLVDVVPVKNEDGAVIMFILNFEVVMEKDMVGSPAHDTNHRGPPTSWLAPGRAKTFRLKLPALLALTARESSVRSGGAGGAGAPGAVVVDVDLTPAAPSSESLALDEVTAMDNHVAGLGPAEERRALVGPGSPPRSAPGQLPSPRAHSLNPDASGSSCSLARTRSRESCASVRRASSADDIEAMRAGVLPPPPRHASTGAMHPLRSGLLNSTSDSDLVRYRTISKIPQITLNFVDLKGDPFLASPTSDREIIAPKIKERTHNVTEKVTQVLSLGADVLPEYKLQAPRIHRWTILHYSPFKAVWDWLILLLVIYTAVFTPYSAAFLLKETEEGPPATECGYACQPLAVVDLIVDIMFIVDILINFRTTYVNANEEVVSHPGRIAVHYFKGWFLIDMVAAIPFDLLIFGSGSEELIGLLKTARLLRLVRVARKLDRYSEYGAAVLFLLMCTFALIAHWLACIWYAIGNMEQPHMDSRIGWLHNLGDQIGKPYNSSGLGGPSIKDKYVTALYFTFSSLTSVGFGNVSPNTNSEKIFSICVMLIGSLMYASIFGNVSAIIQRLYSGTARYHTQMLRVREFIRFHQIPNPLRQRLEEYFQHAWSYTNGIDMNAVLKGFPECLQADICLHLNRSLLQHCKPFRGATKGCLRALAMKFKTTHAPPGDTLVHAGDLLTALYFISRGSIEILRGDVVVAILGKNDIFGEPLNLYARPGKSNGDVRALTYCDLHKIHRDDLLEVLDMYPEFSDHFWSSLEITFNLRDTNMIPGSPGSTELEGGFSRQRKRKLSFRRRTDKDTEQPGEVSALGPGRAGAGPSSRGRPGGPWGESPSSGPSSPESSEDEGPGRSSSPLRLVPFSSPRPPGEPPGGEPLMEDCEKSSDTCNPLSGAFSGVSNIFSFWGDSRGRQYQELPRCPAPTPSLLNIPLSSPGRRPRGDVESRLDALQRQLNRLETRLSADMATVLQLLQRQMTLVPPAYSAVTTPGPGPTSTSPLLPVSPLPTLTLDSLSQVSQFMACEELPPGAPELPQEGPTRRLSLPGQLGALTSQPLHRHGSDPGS
Tyrosine-protein kinase BTK (Homo sapiens), sequence (Q06187 whole entry): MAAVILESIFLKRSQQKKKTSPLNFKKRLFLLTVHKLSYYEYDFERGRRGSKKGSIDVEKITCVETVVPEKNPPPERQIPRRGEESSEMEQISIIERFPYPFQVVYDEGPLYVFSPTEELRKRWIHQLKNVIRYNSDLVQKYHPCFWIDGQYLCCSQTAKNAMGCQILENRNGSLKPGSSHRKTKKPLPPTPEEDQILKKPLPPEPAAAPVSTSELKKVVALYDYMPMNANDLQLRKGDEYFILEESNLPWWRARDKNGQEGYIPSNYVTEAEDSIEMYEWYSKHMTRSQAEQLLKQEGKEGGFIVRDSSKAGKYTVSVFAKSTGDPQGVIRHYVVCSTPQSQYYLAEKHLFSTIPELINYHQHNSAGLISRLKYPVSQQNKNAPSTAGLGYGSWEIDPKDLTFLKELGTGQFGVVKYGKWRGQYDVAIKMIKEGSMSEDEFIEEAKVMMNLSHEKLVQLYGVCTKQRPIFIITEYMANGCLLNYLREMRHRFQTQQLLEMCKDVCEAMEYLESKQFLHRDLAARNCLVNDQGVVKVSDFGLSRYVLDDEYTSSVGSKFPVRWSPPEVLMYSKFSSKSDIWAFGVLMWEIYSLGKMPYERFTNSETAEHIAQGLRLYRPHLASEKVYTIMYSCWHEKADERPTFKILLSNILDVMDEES

inhibition [1]: 13.1%
inhibition [2]: 100%
inhibition [3]: 87.6%
inhibition [4]: 32%
Tmax [5]: 2 h
inhibition [6]: 96.8%
inhibition [7]: 48%
inhibition [8]: 86.6%
inhibition [10]: 33.9%
inhibition [11]: 18.1%
Compound: Cc1ccc(C(=O)Nc2cccc(C(F)(F)F)c2)cc1-c1ccc2c(-c3cnn(C4CC4)c3)n[nH]c2c1
IC50 (KG-1): 108 nM
IC50 [9]: > 40000 nM

Source: ChEMBL document CHEMBL4411287, “Discovery and optimization of a series of 3-substituted indazole derivatives as multi-target kinase inhibitors for the treatment of lung squamous cell carcinoma” (Eur J Med Chem, 2019)
